Drawing on ChEMBL document CHEMBL1126064, “Enzymatic synthesis and comparative biological evaluation of a phosphonate analogue of the lipid A precursor” (1992), this text covers EU, Stimulation and increase in temperature for two molecules.

The nature of test [1]: Endotoxic activity determined by limulus amoebocyte lysate (LAL) assay.
The target in test [2] is T1, Ornithine decarboxylase (Mus musculus) (UniProt P00860).
T1 sequence (whole entry): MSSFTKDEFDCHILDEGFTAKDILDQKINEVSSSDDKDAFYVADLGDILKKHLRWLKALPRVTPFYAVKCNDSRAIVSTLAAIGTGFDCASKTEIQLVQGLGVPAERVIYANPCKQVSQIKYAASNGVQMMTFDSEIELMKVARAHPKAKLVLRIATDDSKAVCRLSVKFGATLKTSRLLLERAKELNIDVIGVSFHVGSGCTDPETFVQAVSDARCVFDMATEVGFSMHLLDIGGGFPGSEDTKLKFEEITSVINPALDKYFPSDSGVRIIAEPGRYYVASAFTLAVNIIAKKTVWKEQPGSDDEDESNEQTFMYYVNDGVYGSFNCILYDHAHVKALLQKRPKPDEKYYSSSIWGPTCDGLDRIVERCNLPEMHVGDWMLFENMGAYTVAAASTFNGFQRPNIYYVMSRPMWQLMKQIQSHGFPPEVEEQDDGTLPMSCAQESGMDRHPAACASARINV
As to the kind of experiment: Compound was evaluated for the stimulation of Ornithine decarboxylase (ODC) activity in murine macrophagelike cell line RAW264 as a parameter for macrophage stimulation, and the pyrogenicity test in rabbits at a concentration of 0.02 ug/ml. The method, boiled down: (§1)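 RAW-264 cells at 5.5 × 10^5 cells/mL in serum-free DMEM-H21 with 15 mM HEPES and 1 mM pyruvate, held overnight at 37 °C/5% CO2. Murine γ-IFN (2000 units/mL) and test material in pyrogen-free water then added for 4 h. Cells were lysed by sonication, and ODC in the supernatant was assayed with [3H]-L-ornithine plus 1 mM L-ornithine stock, 60 min at 37 °C. LPS 5 ng/mL served as internal standard.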

Test [3] deals with T1, Ornithine decarboxylase (Mus musculus). Put plainly: Compound was evaluated for the stimulation of Ornithine decarboxylase (ODC) activity in murine macrophagelike cell line RAW264 as a parameter for macrophage stimulation, and the pyrogenicity test in rabbits at a concentration of 0.1 ug/ml. The procedure, abridged:
as §1

For test [4] the target is unchanged. As to the kind of experiment: Compound was evaluated for the stimulation of Ornithine decarboxylase (ODC) activity in murine macrophagelike cell line RAW264 as a parameter for macrophage stimulation, and the pyrogenicity test in rabbits at a concentration of 0.5 ug/ml. The method, boiled down:
as §1

The test system of test [5] is Oryctolagus cuniculus. As to the kind of experiment: Increase in temperature of three rabbits treatment with the compound at a dose of 50 ug/kg. The format is functional.
Test [6] addresses T1, Ornithine decarboxylase (Mus musculus). Put plainly: Compound was evaluated for the stimulation of Ornithine decarboxylase (ODC) activity in murine macrophagelike cell line RAW264 as a parameter for macrophage stimulation, and the pyrogenicity test in rabbits at a concentration of 2 ug/ml. The procedure, abridged: as §1
Test [7] has the same target. Put plainly: Compound was evaluated for the stimulation of Ornithine decarboxylase (ODC) activity in murine macrophagelike cell line RAW264 as a parameter for macrophage stimulation, and the pyrogenicity test in rabbits at a concentration of 10 ug/ml. The method, boiled down: as §1
For test [8], the system named is Oryctolagus cuniculus. As to the kind of experiment: Increase in temperature of three rabbits treatment with the compound at a dose of 1 ug/kg. The format is functional.

Turning to `CCCCCCCCCCCC(O)CC(=O)N[C@@H]1C(OCC2OC(OP(=O)(O)O)[C@@H](NC(=O)CC(O)CCCCCCCCCCC)C(OC(=O)CC(O)CCCCCCCCCCC)[C@@H]2O)OC(CO)[C@@H](O)C1OC(=O)CC(O)CCCCCCCCCCC` (stereo partly specified), in test [1], the EU is 80000 g⁻¹. In addition, the Stimulation in test [2] came to 2%; in test [3] it was 30%; in test [4] it was 60%; in test [6], 98%; in test [7] it was 97%. Besides, the results for the increase in temperature in the test on Oryctolagus cuniculus [5] and with Oryctolagus cuniculus [8] were 5.95 and 2.1, respectively.
For the molecule `CCCCCCCCCCCC(O)CC(=O)N[C@@H]1C(OCC2OC(P(=O)(O)O)[C@@H](NC(=O)CC(O)CCCCCCCCCCC)C(OC(=O)CC(O)CCCCCCCCCCC)[C@@H]2O)OC(CO)[C@@H](O)C1OC(=O)CC(O)CCCCCCCCCCC` (stereo partly specified) [PHOSPHONATE ANALOGUE OF LIPID A], the EU in test [1] amounted to 30000 g⁻¹. Moreover, the Stimulation in test [2] was 5%; in test [3], 20%; in test [4], 70%; in test [6], 75%; in test [7] it was 84%. In addition, the increase in temperature in the test on Oryctolagus cuniculus [5] was found to be 6.6; in the test with Oryctolagus cuniculus [8], 2.1.
